Bioassay records deposited in PubChem by several laboratories.
HUVEC prolif 384 – inhibitors of human endothelial cell proliferation. AID 648. viability, % at 10 µM (by protocol). HUVEC proliferation, CellTiter-Glo luminescence, 72 h; hits give low values. 86,000 tested, 1.1% active;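 active = viability at or below 30%; inactive = viability above 30%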;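 note: 100% = median luminescence of DMSO-only cell control wells on each plate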
Jurkat tox 60K – reduces viability or proliferation of Jurkat cells; Jurkat E6.1 viability, ATP luminescence, 48 h; inhibition, % at 4 µM; 56,000 tested, 1.2% active;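 active = inhibition above the mean inhibition of all tested compounds plus 3 SD, cut at about 28% in these data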
H69AR inhibit – growth inhibitors of human H69AR lung tumor cells; viability, % at 10 µM; 85,000 tested, 6% active; AID 598; H69AR lung tumor viability, ATP luminescence, 72 h; hits give low values;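 active = viability at or below 40%; inactive = viability above 40%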;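 note: multidrug resistant small cell line overexpressing MRP-1 efflux transporter; 100% = mean luminescence of untreated control wells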
Fibroblast inh – blocks proliferation of human lung fibroblasts | LL 47 human lung fibroblast viability, ATP luminescence; hits give low values | viability, % at 10 µM | 85,000 tested, 1.1% active;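 active = viability at or below 50% in the single dose screen; inactive = viability above 50%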;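 note: compound exposure lasted 72 h before the ATP readout; 100% = median luminescence of untreated cell-only wells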
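material = human LL 47 lung fibroblast cells | dosing = compounds added from tenfold dosing solution, 0.1% DMSO final | timing = overnight cell rest, 72 h compound treatment at 37 °C | measured by = CellTiter-Glo luminescence measuring cellular ATP | evaluation = % viability versus median cells-only luminescence | control set = cell-only wells, no compound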
* = called active by the depositor. Most compounds without a hit are left out; they make up all but 6.6% or so of the library.

`O=c1c2ccccc2nnn1CSc1nnc(-c2cccs2)n1Cc1ccccc1` gave HUVEC prolif 384 75, Jurkat tox 60K 28*, H69AR inhibit 66 and Fibroblast inh 93.
`CCc1nnc(NC(=O)c2ccc(S(=O)(=O)N(CC(C)C)CC(C)C)cc2)o1` gave HUVEC prolif 384 47, Jurkat tox 60K 94*, H69AR inhibit 25* and Fibroblast inh 57.
Screening CCOc1ccc(N2C(=O)CC(N3CC(C)OC(C)C3)C2=O)cc1 (centres undefined) returned HUVEC prolif 384 103, Jurkat tox 60K -8, H69AR inhibit 97 and Fibroblast inh 106.
`CCNC(=O)N1CCOCC1` gave HUVEC prolif 384 99, H69AR inhibit 103 and Fibroblast inh 97.
`Cc1nc(-c2ccc(O)c(O)c2)cs1` gave HUVEC prolif 384 69, H69AR inhibit 45 and Fibroblast inh 74.
O=C(NC1(C(F)(F)F)Oc2ccccc2O1)N1CCCC1 was read as HUVEC prolif 384 65, H69AR inhibit 28* and Fibroblast inh 81.
O=C1N=C(N2CCOCC2)S/C1=C1\C(=O)N(Cc2ccccc2)c2ccccc21 was read as HUVEC prolif 384 55, Jurkat tox 60K -4, H69AR inhibit 29* and Fibroblast inh 77.
Cc1oc2cc3c(C(=O)OCCN(C)C)c(C)oc3cc2c1C(=O)OCCN(C)C was read as HUVEC prolif 384 75, Jurkat tox 60K 6, H69AR inhibit 109 and Fibroblast inh 89.
N#Cc1ccc(-n2nccc2-c2cnc3n(c2=O)CCS3)cc1 was read as HUVEC prolif 384 101, H69AR inhibit 96 and Fibroblast inh 99.
Cc1c(-c2nc(N)nc(Nc3ccccc3)n2)oc2ccccc12 was read as HUVEC prolif 384 62, Jurkat tox 60K 15, H69AR inhibit 14* and Fibroblast inh 97.
COC(=O)/C=c1/s/c(=C(/C#N)C(=O)N2CCCCC2)n(-c2ccccc2)c1=O was read as HUVEC prolif 384 86, H69AR inhibit 36* and Fibroblast inh 102.
For O=c1nc(-c2ccccc2)c2cc(Cl)ccc2[nH]1 the results were HUVEC prolif 384 100, Jurkat tox 60K 1, H69AR inhibit 76 and Fibroblast inh 104.
Screening CCCCc1c(C)c(C#N)c2[nH]c3ccccc3n2c1=O returned HUVEC prolif 384 68, H69AR inhibit 18* and Fibroblast inh 92.
`CSCc1nnc(NC(=O)c2ccc(S(=O)(=O)N(CC(C)C)CC(C)C)cc2)o1` gave Jurkat tox 60K 88*.
`CCCc1cc(N2CCCC2)n2nc(C)c(-c3ccccc3)c2n1` gave HUVEC prolif 384 105, Jurkat tox 60K 4, H69AR inhibit 44 and Fibroblast inh 91.
N#C/C(=C/c1ccc(N2CCOCC2)c([N+](=O)[O-])c1)C(N)=O was read as HUVEC prolif 384 103, H69AR inhibit 101 and Fibroblast inh 108.
`CCn1ncc(Cl)c1C(=O)Nc1cc(Cl)ccc1Cl` gave HUVEC prolif 384 83, Jurkat tox 60K -3, H69AR inhibit 75 and Fibroblast inh 101.
For CCOC(=O)C1=C(Cc2ccc(C)cc2)C(=O)c2ccccc2C1=O the results were HUVEC prolif 384 18*, H69AR inhibit 2.0* and Fibroblast inh 73.
For CC1(C)Cc2c(c(N3CCOCC3)nc3sc4c(NCc5ccccc5)nnnc4c23)CS1 the results were HUVEC prolif 384 24*, H69AR inhibit 2.0* and Fibroblast inh 18*.
O=C(Nc1ccc(Cl)cc1)N1CCCN(Cc2ccc(F)cc2)C1 was read as HUVEC prolif 384 66, H69AR inhibit 39* and Fibroblast inh 29*.
Screening COc1ccccc1-c1nnc(SCC(=O)OC(C)C)o1 returned HUVEC prolif 384 95, Jurkat tox 60K 0, H69AR inhibit 86 and Fibroblast inh 92.
Screening CC(NC(=O)N(Cc1ccccc1)Cc1ccc2c(c1)OCO2)(C(F)(F)F)C(F)(F)F returned HUVEC prolif 384 102, H69AR inhibit 74 and Fibroblast inh 95.
For CCOC(=O)C1=C(N)OC2=C(C(=O)CCC2)C1c1ccco1 (centres undefined) the results were HUVEC prolif 384 91, Jurkat tox 60K 4, H69AR inhibit 88 and Fibroblast inh 101.
COC(=O)c1ccc(N=c2sc(C(=O)OC)cc(=O)n2C)cc1 was read as HUVEC prolif 384 58, Jurkat tox 60K 6, H69AR inhibit 24* and Fibroblast inh 55.
`O=C(CSc1nc2ncc(Br)cc2[nH]1)Nc1ccc2c(c1)OCO2` gave HUVEC prolif 384 75, Jurkat tox 60K -4, H69AR inhibit 2.5* and Fibroblast inh 104.
Screening CC1(C)OC(=O)N(CCc2ccccc2)C1(C)O (centres undefined) returned HUVEC prolif 384 96, Jurkat tox 60K -6 and H69AR inhibit 106.
Screening CCOc1ccc(C(=O)Nc2ccccc2N2CCOCC2)cc1 returned HUVEC prolif 384 109, H69AR inhibit 88 and Fibroblast inh 95.
Cc1nn(-c2ccccc2)c(C)c1C(=O)OCC(=O)c1c(N)n(CC(C)C)c(=O)n(C)c1=O was read as HUVEC prolif 384 66, Jurkat tox 60K 38*, H69AR inhibit 76 and Fibroblast inh 84.
CS(=O)(=O)N(Cc1ccccc1)c1ccc(C(=O)N2CCc3ccccc3C2)cc1 was read as HUVEC prolif 384 99, H69AR inhibit 82 and Fibroblast inh 98.
CCOC(=O)N1CCN(S(=O)(=O)c2ccc(C(=O)Nc3nc4ccc(F)cc4s3)cc2)CC1 was read as HUVEC prolif 384 47, Jurkat tox 60K -6, H69AR inhibit 23* and Fibroblast inh 29*.
`COc1ccc(OC)c(N2C(N)=C(C#N)C(c3ccc(OC)c(O)c3)C3=C2CC(C)(C)CC3=O)c1` (centres undefined) gave HUVEC prolif 384 86, H69AR inhibit 16* and Fibroblast inh 97.
`O=C(COc1ccccc1)Nc1nnc(-c2ccc(Cl)s2)o1` gave HUVEC prolif 384 95, Jurkat tox 60K 2, H69AR inhibit 93 and Fibroblast inh 104.
For c1ccc(C2C3=C(Nc4ncnn42)c2ccccc2CCC3)cc1 (centres undefined) the results were HUVEC prolif 384 95, Jurkat tox 60K 2, H69AR inhibit 78 and Fibroblast inh 89.
For COc1ccc(-n2nnnc2SCC(=O)Nc2nc3c(s2)CCCC3)cc1 the results were HUVEC prolif 384 78, H69AR inhibit 71 and Fibroblast inh 97.
COc1cc(NC(=O)c2c(F)c(F)c(F)c(F)c2F)c(OC)cc1Cl was read as HUVEC prolif 384 45, Jurkat tox 60K 6, H69AR inhibit 14* and Fibroblast inh 91.
Screening COC(=O)c1ccc2c(=O)n(Cc3ccco3)c(SCC(=O)Nc3ccccc3Cl)nc2c1 returned HUVEC prolif 384 24*, Jurkat tox 60K 3, H69AR inhibit 17* and Fibroblast inh 91.
`COc1ccc2c3c(cccc13)NN=C2C` gave HUVEC prolif 384 3.0*, Jurkat tox 60K 2, H69AR inhibit 26* and Fibroblast inh 26*.
Screening CCCCn1c(-c2nonc2N)nc2ccccc21 returned HUVEC prolif 384 82, H69AR inhibit 30* and Fibroblast inh 84.
